Assay outcomes: PubChem, several laboratories
Rows were chosen to be rich in hits. Some 3.3% of all compounds tested hit in one or more screens of this group.
ABCB6 inh MLPCN: inhibitors of human ABC transporter ABCB6. Q9NP58. actives 0.19% (n = 360,000). K562-ABCB6 porphyrin accumulation, flow cytometry, 1 h; stronger effect = lower value. fluorescence ratio to DMSO, % at 10 µM;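 active = fluorescence ratio to DMSO below 75%, the collection mean minus 3 SD; inconclusive = too few cells collected in the well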;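 also: signal is porphyrin accumulated inside mitochondria; lower ratio means ABCB6 inhibition with less porphyrin fluorescence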
ATG4B inh: ATG4B (human) cysteine protease inhibition | actives 0.51% (n = 340,000) | inhibition, % at 8.33 µM | ATG4B cleavage of LC3-PLA2, NBD-HPC fluorescence, 1 h; in the data active = inhibition above about 40%
Target sequence (Q9Y4P1 whole entry, looked up): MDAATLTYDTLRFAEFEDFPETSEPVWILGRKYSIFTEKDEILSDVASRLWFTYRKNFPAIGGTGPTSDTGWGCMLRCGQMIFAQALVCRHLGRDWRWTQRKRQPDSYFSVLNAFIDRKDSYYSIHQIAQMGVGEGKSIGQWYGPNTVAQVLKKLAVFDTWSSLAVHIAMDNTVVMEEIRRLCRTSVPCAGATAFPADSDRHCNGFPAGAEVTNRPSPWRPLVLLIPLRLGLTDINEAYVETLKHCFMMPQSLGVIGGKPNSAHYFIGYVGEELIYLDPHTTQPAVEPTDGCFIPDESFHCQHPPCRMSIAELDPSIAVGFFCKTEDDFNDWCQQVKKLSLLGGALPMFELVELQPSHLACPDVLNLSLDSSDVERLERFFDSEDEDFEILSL
Exocytosis inh: blocks lytic granule exocytosis; actives 0.66% (n = 360,000); inhibition, % at 10 µM; TALL-104 LAMP-1 surface exposure, flow cytometry; cells stimulated with thapsigargin and PMA;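 active = inhibition above about 55%, limit read from the data; inconclusive = no clear call, values can overlap the other calls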
Myeloid diff 2: myeloid differentiation induction; ER-HoxA9 myeloid progenitors, lysozyme-GFP differentiation, flow cytometry; actives 1% (n = 360,000); calls only at 10 µM;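 active = normalized GFP-positive differentiation at or above the plate's own cutoff, the solvent-only control mean plus 3 SD; inconclusive = no clear call, values can overlap the other calls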;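 also: cells exposed to compound for four days before flow analysis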
Arrestin-AP2 inh: human beta-arrestin and AP2 interaction inhibition; FITC-arrestin peptide / GST-AP2 beads, flow cytometry; AP2 beta2 appendage carries R879A mutation; inhibition, % at 10 µM; actives 0.31% (n = 340,000);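 active = inhibition above a set limit, near 3 SD of compounds lacking own fluorescence, cut at about 54% in these data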
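test system = AP2 appendage R879A on GSH beads | buffer or medium = PBS plus Tween 20 (0.05%) and BSA (0.1%) | incubation = 12 min plus 1 h, RT | detection = bead flow cytometry, FITC channel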
CendR NRP1 mod: alters CendR peptide binding to human NRP-1; inhibition, % at 25 µM; FAM-RPARPAR peptide binding to NRP-1, fluorescence polarization; actives 0.85% (n = 360,000);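 active = inhibition or corrected inhibition above about 18%, plus a signal ratio from 0.5 to 1.5, limit read from the data, passing the limit was not always enough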
Large screens that a line does not name were inactive.

Cc1c(C(=O)NC(C)c2ccc(-n3ccnc3)cc2)cccc1[N+](=O)[O-] (centres undefined)	none
COc1ccc(C(=O)N2CCC(C)(C(=O)NS(=O)(=O)C3CC3)C2)cc1F (centres undefined)	CendR NRP1 mod 22 (no result: ATG4B inh, Arrestin-AP2 inh)
FC(F)Oc1ccccc1NC(=S)Nc1cccnc1	none
CCOC(=O)C1(Cc2ccccc2)NC(c2ccccc2F)C2C(=O)N(CC)C(=O)C21 (centres undefined)	CendR NRP1 mod 19.1
Cc1noc(C)c1C(=O)N1CCC1(C)C(=O)NS(=O)(=O)c1ccc(F)cc1F (centres undefined)	none (no result: ATG4B inh, Arrestin-AP2 inh)
Cc1ccc(S(C)=O)cc1-n1c(=O)n(Cc2ccccc2)c(=O)c2[nH]cnc21 (centres undefined)	Myeloid diff 2 active
CN(CC(=O)Nc1ccc(N2CCOCC2)cc1)C(=O)C1CCCC1	none
NCCCC[C@H]1CN=C(N)N1CCC12CC3CC(CC(C3)C1)C2	CendR NRP1 mod 38
CC(C)(C)OC(=O)[C@H](Cc1ccccc1)NC(=O)c1[nH]cnc1C(=O)N[C@@H](Cc1ccccc1)C(=O)OCc1ccccc1	none
CCOc1ccccc1C1C(C#N)=C(N)SC(N)=C1C#N	Myeloid diff 2 active
O=C(OCc1nnc(-c2ccccc2)o1)C1CC(=O)N(Cc2ccco2)C1 (centres undefined)	none
COc1cccc(CNc2ccccc2O)c1OCc1ccccc1F	Myeloid diff 2 active
O=S(=O)(Nc1nc2ccccc2nc1Cl)c1ccc2ccccc2c1	none
COc1cccc(-n2nnc3c(=O)n(CC(=O)OCc4ccccc4)cnc32)c1	CendR NRP1 mod 26
O=C(Nc1ccccc1N1CCCC1)c1ccc([N+](=O)[O-])o1	Exocytosis inh inconclusive, Myeloid diff 2 active
O=C1NC(c2ccccc2)=C(c2nc3ccccc3s2)C(c2ccc(O)cc2)N1 (centres undefined)	Myeloid diff 2 active
Cc1cc(C)c(S(=O)(=O)/N=C2/C=C(Sc3ncn[nH]3)C(=O)c3ccccc32)cc1C	Exocytosis inh 98
Cc1cc(C)c2c(CC(=O)O)c(C)[nH]c2c1	none
O=C(CC(NC(=O)C(F)(F)F)c1ccccc1)Nc1nnc(CCc2ccccc2)s1 (centres undefined)	none
Cc1ccc(S(=O)(=O)N2CCCC2C(=O)NCc2ccccc2F)cc1 (centres undefined)	none
CCCn1c2c(c(=N)c3c1CCC3)CCC2	none
CSc1nnc(-c2cc(Br)ccc2N=Cc2c(C)[nH]n(-c3ccccc3)c2=O)c(=O)[nH]1	CendR NRP1 mod 18.3
CCOC(=O)C1(C)CCN1C(=O)c1csnn1 (centres undefined)	none (no result: ATG4B inh, Arrestin-AP2 inh)
CCOc1ccc(/C=C2\SC(=S)N(CCC(=O)Nc3ccccc3C(=O)O)C2=O)cc1	Myeloid diff 2 active
CCOc1ccc(C(=O)Nc2ccc(S(=O)(=O)N3C[C@@H]4C[C@@H](C3)c3cccc(=O)n3C4)cc2)cc1	none
Cc1ccc(-n2c(C)nnc2SCC(=O)Nc2ccccc2)cc1	CendR NRP1 mod 20
NC(=O)[C@H]1CC2(CC(c3cccc(NC(=O)CC(c4ccccc4)c4ccccc4)c3)=NO2)CN1C(=O)C(c1ccccc1)c1ccccc1 (some centres undefined)	CendR NRP1 mod 30
CC(/C=N/N1CCN(c2ccccn2)CC1)=C\c1ccccc1	Exocytosis inh 76
Cc1ccccc1NC(=O)COC(=O)c1ccc(S(=O)(=O)N2CCCC2)cc1	Myeloid diff 2 active
CC/C(=N\NC(=O)c1c[nH]c2ccccc12)c1cccs1	CendR NRP1 mod 29.6
CC(C)N1CCc2c(sc(NC(=O)c3ccco3)c2C(N)=O)C1	Myeloid diff 2 active
O=C(Nc1nc(-c2cccs2)cs1)c1cccc(S(=O)(=O)N2CCCCCC2)c1	Myeloid diff 2 active
CC1=CC(C)(C)NC(=S)N1c1cc(C)cc(C)c1	none
C[C@@H](c1ccccc1)N1C[C@@H](COCc2ccccc2)Oc2cc(N3CC[C@@H](N(C)C)C3)ccc2S1(=O)=O	CendR NRP1 mod 25 (no result: ATG4B inh, Arrestin-AP2 inh)
COc1cc(/C=C(\C#N)c2nc(-c3cc4ccccc4oc3=O)cs2)ccc1O	Myeloid diff 2 active
C=CCc1cccc(/C=N/NC(=O)CCC(=O)Nc2ccc(F)cc2)c1O	Myeloid diff 2 active
CN(C)CCNCCCNc1c2ccccc2nc2cccc([N+](=O)[O-])c12	CendR NRP1 mod 30.9 (no result: Myeloid diff 2)
CCOc1ccc2nc(SCC(=O)NCc3ccc(S(N)(=O)=O)cc3)[nH]c2c1	none
CC(=O)N/N=C(/C)c1ccc(NC(=O)c2csc(C)c2C)cc1	none
CCC(/C=C1\Sc2ccc(OC)cc2N1CCO)=C\c1sc2ccc(OC)cc2[n+]1CCO	Arrestin-AP2 inh 77.3
COc1ccc(C(=O)CCNc2cccc(Cl)c2)cc1	none
CCC(C(=O)NCc1ccco1)N(C(=O)CNS(=O)(=O)c1ccccc1)c1ccccc1C (centres undefined)	none
COc1cccc(C(=O)NC2CCN(CC(=O)NCc3ccccc3F)CC2)c1	none
Cc1cccc(NC(=O)c2ccc([N+](=O)[O-])o2)c1C	Myeloid diff 2 active
COc1ccc(-c2cnc3c(NC=O)cc(-c4ccc(S(C)(=O)=O)cc4)cn23)cc1OC	none (no result: ATG4B inh, Myeloid diff 2, Arrestin-AP2 inh)
O=C(O)CC(C(=O)O)N1C(=O)/C(=C/C=C/c2ccco2)SC1=S (centres undefined)	none
O=[N+]([O-])c1ccc(N=Nc2ncc[nH]2)cc1	Exocytosis inh 79, Myeloid diff 2 inconclusive
CCOC(=O)c1ccc(N=C2SC(C(=O)NC)CC(=O)N2Cc2ccc(F)cc2)cc1 (centres undefined)	none
O=C(c1ccc(Cl)c([N+](=O)[O-])c1)N(Cc1ccco1)C1CCS(=O)(=O)C1 (centres undefined)	Myeloid diff 2 active
CCNCc1nc2cc(OC)c(OC)cc2c(=O)[nH]1	CendR NRP1 mod 28.0
COc1ccccc1NS(=O)(=O)c1cccc(NC(=O)C2CC2)c1	none
COc1ccc(OC)c(C(C[N+](=O)[O-])c2c(C)cc3ccccn23)c1 (centres undefined)	Exocytosis inh 75.1, Myeloid diff 2 inconclusive
C=CC[n+]1ccn(-c2nc3ccccc3nc2[N-]S(=O)(=O)c2cccs2)c1	Myeloid diff 2 active
CCN(CC)S(=O)(=O)c1ccc(N2CCCCC2)c(NC(=O)c2ccncc2)c1	none
COc1ccc(Cc2c(-c3ccccc3)nc3c4ccccc4ccn23)c(C)c1	none (no result: ATG4B inh, Arrestin-AP2 inh)
COc1ccc(CCn2ccc(O)c(Cc3ccc(Cl)cc3)c2=O)cc1OC	Myeloid diff 2 active
CC(C)=CC(=O)Nc1nc2ccc([N+](=O)[O-])cc2s1	Myeloid diff 2 active
CC(=O)Nc1cccc(/C(C)=N/NC(=O)c2cccc(S(=O)(=O)N3CCCC3)c2)c1	ABCB6 inh MLPCN 72.0 (no result: ATG4B inh, Arrestin-AP2 inh)
CCOc1ccc(-c2cccc(NC(=O)c3cccs3)c2)nn1	none
O=[N+]([O-])c1ccc(NC(=S)N2CCOCC2)cc1	none
CCCNC(=O)Cn1c(=O)/c(=C/c2ccc(-c3ccc([N+](=O)[O-])cc3)o2)s/c1=C\C(=O)C(C)(C)C	Myeloid diff 2 active
Cc1c(CCC(=O)N[C@@H](C)C(=O)O)c(=O)oc2cc3occ(-c4ccccc4)c3cc12	none
